# Xi reactivation = reactivates the inactive X chromosome in mouse fibroblasts. XiGFP mouse fibroblasts, % GFP-positive cells imaging, 3 d; cells co-treated with 5-aza-dC sensitizer; scaled so ellipticine positive control = 100%. activation, % at 7.58 µM. actives 0.055% (n = 360,000);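 active = mean normalized replicate activation at least 10% and every replicate at or above 10%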
#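 Material: XiGFP fibroblasts, SV40-immortalized; Buffer or medium: DMEM containing 5-aza-dC; Compound dosing: single point; Times: 3 days compound exposure.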
# Myeloid diff 2 = myeloid differentiation induction. ER-HoxA9 myeloid progenitors, lysozyme-GFP differentiation, flow cytometry. calls only at 10 µM. actives 1% (n = 360,000). AID 624256;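 active = normalized GFP-positive differentiation at or above the plate's own cutoff, the solvent-only control mean plus 3 SD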;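 note: cells exposed to compound for four days before flow analysis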
# ABCB6 inh 2 = inhibitors of human ABC transporter ABCB6; K562-ABCB6 porphyrin accumulation, flow cytometry, 1 h; hits give low values; fluorescence ratio to DMSO, % at 10 µM; actives 0.19% (n = 360,000); AID 602162;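 active = fluorescence ratio to DMSO below 75%, the collection mean minus 3 SD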;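 note: signal is porphyrin accumulated inside mitochondria; lower ratio means ABCB6 inhibition with less porphyrin fluorescence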
# Target sequence (Q9NP58 whole entry, looked up): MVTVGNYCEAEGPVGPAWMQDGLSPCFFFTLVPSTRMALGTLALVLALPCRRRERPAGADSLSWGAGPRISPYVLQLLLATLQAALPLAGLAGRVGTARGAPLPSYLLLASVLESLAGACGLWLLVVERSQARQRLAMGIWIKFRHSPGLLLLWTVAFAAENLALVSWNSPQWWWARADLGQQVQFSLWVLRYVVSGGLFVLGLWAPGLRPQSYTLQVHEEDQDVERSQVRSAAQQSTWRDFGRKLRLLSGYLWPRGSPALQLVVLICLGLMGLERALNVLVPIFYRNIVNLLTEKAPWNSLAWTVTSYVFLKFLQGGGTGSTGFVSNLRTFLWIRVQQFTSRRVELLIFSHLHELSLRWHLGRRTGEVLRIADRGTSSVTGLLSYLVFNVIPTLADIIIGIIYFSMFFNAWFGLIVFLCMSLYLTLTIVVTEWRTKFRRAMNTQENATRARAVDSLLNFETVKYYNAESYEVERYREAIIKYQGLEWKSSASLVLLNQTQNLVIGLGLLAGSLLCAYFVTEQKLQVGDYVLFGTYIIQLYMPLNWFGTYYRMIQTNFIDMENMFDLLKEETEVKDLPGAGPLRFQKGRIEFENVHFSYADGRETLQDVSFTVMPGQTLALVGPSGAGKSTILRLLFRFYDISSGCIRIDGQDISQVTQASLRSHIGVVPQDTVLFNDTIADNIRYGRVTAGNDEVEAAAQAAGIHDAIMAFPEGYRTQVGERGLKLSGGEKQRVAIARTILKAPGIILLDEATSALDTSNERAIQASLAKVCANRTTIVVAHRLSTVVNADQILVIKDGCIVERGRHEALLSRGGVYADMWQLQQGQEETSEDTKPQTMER
# Myeloid diff CP1 = promotes myeloid progenitor differentiation. shares compounds with Myeloid diff 2. ER-HoxA9 myeloid progenitors, GFP/Mac1 double-positive flow. calls only. actives 2% (n = 2,300);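 active = share of green or green-and-red cells above 9 and 9% in run 1 or 4 and 3% in run 2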
# GFP autofluor = flagged as fluorescent in myeloid differentiation counter-screen. actives 7.4% (n = 2,300). shares compounds with Myeloid diff 2. ER-HoxA9 myeloid progenitors, no estrogen, GFP autofluorescence flow cytometry; vehicle wells 0%, positive control 100%. fluorescence response, % (test concentration not listed);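 active = over 5% cells positive for green fluorescent reporter, or over 2% positive for both it and APC stain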
# Hits are given with their value; i = inactive; nt = not tested or not shown; + = active, no number. The sample as a whole holds a higher share of hits than the screen did.
SMILES,Xi reactivation,Myeloid diff 2,ABCB6 inh 2,Myeloid diff CP1,GFP autofluor
O=C(CC(c1ccc(F)cc1)c1ccco1)N1CCCC1 (stereo not given),nt,i,i,nt,nt
CN(C)C(=O)C[C@H]1C[C@H]2c3cc(NS(C)(=O)=O)ccc3O[C@H]2[C@H](CO)O1,i,nt,nt,nt,nt
CCC1(C)Cc2c(C#N)c(N)n(-c3ccccc3)c(=O)c2CO1 (stereo not given),nt,i,i,nt,nt
CC1CC(C)CN(c2ncc3c(n2)CC(c2ccc(Cl)cc2)CC3=O)C1 (stereo not given),nt,i,i,i,i
C[C@H](CO)N1C[C@H](C)[C@@H](CN(C)C(=O)[C@H](C)c2ccccc2)OCc2ccccc2-c2ccccc2C1=O,i,nt,nt,nt,nt
COc1ccccc1OC(=O)CCN1c2ccccc2Sc2ccccc21,i,i,i,nt,nt
CCC(=O)N1CC[C@@H]2[C@@H](CO)Nc3ccc(-c4ccccc4)cc3[C@@H]21,i,nt,nt,nt,nt
CCCNC(=O)N(C)C[C@@H]1Oc2cc(-c3ccc(C)cc3)ccc2S(=O)(=O)N([C@H](C)CO)C[C@H]1C,i,nt,nt,nt,nt
CCCCn1ccnc1C(=O)c1cc(S(=O)(=O)N2CCOCC2)ccc1C,nt,i,i,nt,nt
COCC#Cc1ccc([C@@H]2[C@H](CO)N3C(=O)CN(C(=O)Nc4ccc(F)cc4)C[C@@H]23)cc1,i,nt,nt,nt,nt
COCCn1nnnc1CN1CCN2CCCC2C1 (stereo not given),nt,+,i,i,i
Cc1cccc(C)c1NC(=O)C1(C)CSCC(=O)N1CCOc1ccccc1 (stereo not given),i,i,nt,i,i
COc1cc(C(=O)OCC(=O)NC2CCCCC2)cc2c1OCCO2,i,+,i,i,i
CC(Oc1ccc(-c2ccccc2)c(F)c1)c1ccn(S(=O)(=O)c2ccc(F)cc2)n1 (stereo not given),nt,i,i,i,i
COc1ccc(C(=O)NC(C)CCc2ccccc2)cc1[N+](=O)[O-] (stereo not given),i,nt,i,nt,nt
O=C(C[C@H]1C[C@H]2c3cc(NC(=O)CC4CC4)ccc3O[C@H]2[C@H](CO)O1)NCc1ccc(-c2ccccc2)cc1,i,nt,nt,nt,nt
Cc1ccc(OCc2ccc(C(=O)NN)o2)c([N+](=O)[O-])c1,i,i,i,nt,nt
O=C(CC(F)(F)F)N1C[C@@H]2[C@H](c3ccccc31)[C@H](CO)N2CC1CCCCC1,i,nt,nt,nt,nt
C[C@H]1CCCCO[C@H](CN(C)C(=O)Nc2ccccc2)[C@@H](C)CN([C@@H](C)CO)C(=O)c2cc(NS(=O)(=O)c3ccc(F)cc3)ccc2O1,i,nt,nt,nt,nt
Nc1ccc2nc(N)sc2c1,i,i,i,nt,nt
C[C@@H]1CCCCO[C@H](CN(C)C(=O)Nc2ccccc2)[C@H](C)CN([C@@H](C)CO)C(=O)c2cc(NC(=O)Nc3ccc(F)cc3)ccc2O1,i,nt,nt,nt,nt
COCC(=O)Nc1ccc2c(c1)C(=O)N(C)[C@H]1CC[C@@H](CC(=O)NCC3CCCCC3)O[C@H]1CO2,i,nt,nt,nt,nt
C[C@@H]1CN([C@H](C)CO)C(=O)c2cc(NC(=O)Nc3ccc(F)cc3)ccc2O[C@H]1CN(C)C(=O)Nc1ccc2c(c1)OCO2,i,nt,nt,nt,nt
O=C(c1ccc(-c2ccc([N+](=O)[O-])cc2)o1)N1CCCCCCC1,i,+,i,i,i
CCOC(=O)c1c(-c2ccc(OC)cc2)csc1NC(=O)COc1ccc2c(C)cc(=O)oc2c1,i,i,i,nt,nt
SMILES,Xi reactivation,Myeloid diff 2,ABCB6 inh 2,Myeloid diff CP1,GFP autofluor
CC(=O)c1cccc([N+](=O)[O-])c1,nt,i,i,nt,nt
C[C@H](CO)N1C[C@H](C)[C@H](CN(C)C(=O)Nc2ccc(C(F)(F)F)cc2)Oc2ccc(NC(=O)CCCCCC(=O)Nc3ccccc3N)cc2C1=O,i,nt,nt,nt,nt
O=C(NCc1ccccn1)c1cc(-c2ccccc2)nc2ccccc12,i,i,i,nt,nt
COC(=O)CC1Nc2ccccc2SC1=O (stereo not given),nt,i,i,i,i
CCOC(=O)c1c(C)[nH]c(C(=O)OCC(=O)NCCc2ccc(OCC)c(OCC)c2)c1C,i,+,i,i,i
CCOC(=O)c1ccccc1NC(=O)c1cc(S(=O)(=O)N2CCOCC2)ccc1F,nt,i,i,nt,nt
CCC(=O)N[C@@H]1C=C[C@H](CC(=O)NCc2ccccc2OC)O[C@H]1CO,i,nt,nt,nt,nt
CCOC(=O)c1[nH]c(C)c(C(=O)OCC(=O)NCc2ccc(OC)c(OC)c2)c1C,i,i,i,nt,nt
Cc1cc(C)nc(-n2nc(C)cc2NC(=O)CN2CCCC2)n1,i,i,i,nt,nt
